Data set [1] relates to CAG and MM.1R myeloma cells. Briefly: Stress and apoptosis marker antibody array, myeloma cells. In kind it is cell-based, human. The following applies: CAG and MM.1R cells, 30 μM, over 9 hr.
For data set [2], the system named is UM-SCC47, SCC25, MDA-MB-468, MDA-MB-231, MCF-7 and SKBr3 carcinoma cells. Kind of data set: Cell growth assay, head and neck and breast carcinoma cell panel. Format: cell-based, human. The following applies: 3, 10 or 30 μM peptide, 3 days. A digest of the protocol:
(§1)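 Adherent cells (1–2 × 10^3/well) were grown with 3, 10 or 30 μM test peptide for 3 days at 37 °C. Carcinoma lines were kept in DMEM with 4 mM L-glutamine, 10% FBS and penicillin/streptomycin; SCC lines also received 1 μg/mL hydrocortisone. Cell number was read by CellTiter-GLO as % increase relative to untreated cells.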

Data set [3] in a line: Peptide stability in mouse serum. The note with it: data not shown. Format: in vitro ADME.
The next data set has as its system HUVECs. Briefly: Stress and apoptosis marker antibody array, HUVEC. Format: cell-based, human. The following applies: 30 μM, 24 hr.
For a further data set, the system named is P3X63Ag8 myeloma cells. Briefly: Cell growth assay, mouse myeloma cells. In kind it is cell-based. The note with it: 30 μM peptide, three-day treatment, complete medium. A digest of the protocol: (§2)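 Myeloma cells (2.5 × 10^4/well) were grown in RPMI 1640 with 4 mM L-glutamine, 10% FBS and 0.05 mM β-mercaptoethanol; CAG cells also received 40 μg/mL Geneticin. Cells were grown with 30 μM test peptide or its variant for 3 days at 37 °C, 7.5% CO2. Cell number was read by CellTiter-GLO as % increase relative to untreated cells.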

Data set [4] deals with MDA-MB-231 breast carcinoma cells. Kind of data set: Stress and apoptosis marker antibody array, MDA-MB-231. The note with it: MDA-MB-231, 30 μM, up to 24 hr; compared with HUVEC response. Format: cell-based, human. A digest of the protocol: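 MDA-MB-231 cells in complete medium were treated with or without 30 μM test peptide for 1, 3, 9 or 24 hr. Whole-cell lysates from equal cell equivalents were run on a stress and apoptosis signalling antibody array. Relative fluorescence at 700 nm was read per target, in two separate experiments.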

In another data set the test system is HUVEC(Sdc1−). Briefly: Cell growth assay, HUVEC isolate lacking Sdc1. Format: cell-based, human. The note with it: 30 μM peptide, 3 days. The essentials:
(§3)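 Endothelial cells (1–2 × 10^3/well) were grown in complete medium with 30 μM test peptide or its variant for 3 days at 37 °C, 7.5% CO2. Cell number was read by CellTiter-GLO and expressed as % increase relative to untreated cells.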

The subject of a further data set is HUVEC endothelial cells. Briefly: Cell growth assay, HUVEC. In kind it is cell-based, human. The following applies: 30 μM peptide, 3 days, Sdc1-positive HUVEC. The essentials: as §3
In another data set the test system is CAG myeloma cells. Briefly: Caspase3/7-GLO apoptosis assay, CAG. In kind it is cell-based, human. The essentials: (§4)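 Myeloma cells in complete medium were pre-treated for 1 hr with JNK inhibitor or DMSO vehicle, then given or not given 30 μM test peptide, for 9 hr total. Caspase 3/7 activity was read by Caspase3/7-GLO luminescence and expressed as fold increase over vehicle alone (set to 1.0).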

The subject of a further data set is HMEC-1 endothelial cells. Briefly: Cell growth assay, HMEC-1. In kind it is cell-based, human. The following applies: 30 μM peptide, 3 days. A digest of the protocol:
as §3

For another data set, the system named is HaCaT keratinocytes. Kind of data set: Cell growth assay, HaCaT. Format: cell-based, human. The following applies: 3, 10 or 30 μM peptide, 3 days. The essentials: as §1
The next data set deals with ASK1. Format: cell-based, human. The following applies: CAG and MM.1R cells, 10 μM. A digest of the protocol: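 ASK1 or Sdc1 was immunoprecipitated from cell lysates (0.5–1.0 mg input per sample), with or without competing test peptide. Lysis buffer contained protease and phosphatase inhibitors. Blots were probed for co-precipitated ASK1 and Sdc1, total ASK1, and phospho-ASK1 (pThr838/Thr845, pSer83, pSer966/Ser967).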

A further data set deals with CAG cells. Kind of data set: ApoTox-GLO viability/apoptosis and TUNEL assay in CAG cells. In kind it is cell-based, human. The note with it: 24 hr. The essentials:
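CAG cells (2.5 × 10^4/well) were grown in complete medium with 1–30 μM test peptide for 24 hr at 37 °C. Viability and caspase activation/apoptosis were read by ApoTox-GLO as % of untreated cells.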

The nature of data set [5]: Peptide stability in bovine serum. In kind it is in vitro ADME. The note with it: data not shown.
For a further data set, the system named is CAG myeloma xenografts. Briefly: CAG myeloma xenograft growth and tumor angiogenesis in nude mice. In kind it is in vivo, mouse. The following applies: Alzet pump 3.65 mg/kg/day, 4 weeks.
Data set [6] has as its system MCF10A breast epithelial cells. Kind of data set: Cell growth assay, MCF10A. Format: cell-based, human. The following applies: 3, 10 or 30 μM peptide, 3 days. The essentials:
as §1

Data set [7] concerns CAG, RPMI-8226, KMS-12, U266, MM.1R myeloma cells. Briefly: Cell growth assay, human myeloma cells. In kind it is cell-based. The note with it: three-day growth assay, relative to SSTNIGF1R. The essentials:
as §2

Data set [8] addresses IGF1R and αvβ5 integrin complex with Sdc1 (Homo sapiens, UniProt P06756+P08069+P18084). Kind of data set: Immunoprecipitation of Sdc1 with competing SSTN peptides. In kind it is binding. The essentials: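 CAG cell lysates from suspension culture were immunoprecipitated with isotype-matched control mIgG1 or mAbs to Sdc1 (B-A38), αvβ5 integrin (P1F6) and/or IGF1R (JBW902), in the presence of test peptide (1 μM) or a variant peptide (1, 3 or 10 μM). Precipitates were probed for Sdc1, IGF1R and αvβ5 integrin.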

The test system of a further data set is MM.1R myeloma cells. Briefly: Caspase3/7-GLO apoptosis assay, MM.1R. Format: cell-based, human. The following applies: MM.1R cells. A digest of the protocol:
as §4

The mark [9] stands for this setting: 10 μM SP600125 with SSTNIGF1R, data not shown.
Where [10] appears, read: 1 μM JNK-IN-8 with 30 μM SSTNIGF1R, 9 hr.

Sequence of IGF1R and αvβ5 integrin complex with Sdc1 (P08069 31-736 limits assumed): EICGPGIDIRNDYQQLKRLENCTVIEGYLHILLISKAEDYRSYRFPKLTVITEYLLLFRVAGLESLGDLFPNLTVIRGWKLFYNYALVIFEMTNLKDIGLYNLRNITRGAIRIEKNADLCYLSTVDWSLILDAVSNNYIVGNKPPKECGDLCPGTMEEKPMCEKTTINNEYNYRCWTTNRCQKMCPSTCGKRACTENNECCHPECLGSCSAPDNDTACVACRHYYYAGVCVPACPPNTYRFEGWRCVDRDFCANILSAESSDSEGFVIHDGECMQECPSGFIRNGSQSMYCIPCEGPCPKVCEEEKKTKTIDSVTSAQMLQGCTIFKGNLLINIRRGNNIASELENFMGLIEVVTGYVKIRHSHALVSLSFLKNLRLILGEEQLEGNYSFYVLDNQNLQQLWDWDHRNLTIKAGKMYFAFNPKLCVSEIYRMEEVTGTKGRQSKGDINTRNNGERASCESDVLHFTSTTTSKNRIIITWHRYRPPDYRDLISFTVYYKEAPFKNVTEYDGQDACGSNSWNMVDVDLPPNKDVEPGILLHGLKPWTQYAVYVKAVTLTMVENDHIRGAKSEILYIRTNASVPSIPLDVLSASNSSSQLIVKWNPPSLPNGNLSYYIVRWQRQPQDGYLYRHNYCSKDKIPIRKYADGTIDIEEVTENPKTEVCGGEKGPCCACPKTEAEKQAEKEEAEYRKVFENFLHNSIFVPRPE
Sequence of IGF1R and αvβ5 integrin complex with Sdc1 (P08069 741-1367 limits assumed): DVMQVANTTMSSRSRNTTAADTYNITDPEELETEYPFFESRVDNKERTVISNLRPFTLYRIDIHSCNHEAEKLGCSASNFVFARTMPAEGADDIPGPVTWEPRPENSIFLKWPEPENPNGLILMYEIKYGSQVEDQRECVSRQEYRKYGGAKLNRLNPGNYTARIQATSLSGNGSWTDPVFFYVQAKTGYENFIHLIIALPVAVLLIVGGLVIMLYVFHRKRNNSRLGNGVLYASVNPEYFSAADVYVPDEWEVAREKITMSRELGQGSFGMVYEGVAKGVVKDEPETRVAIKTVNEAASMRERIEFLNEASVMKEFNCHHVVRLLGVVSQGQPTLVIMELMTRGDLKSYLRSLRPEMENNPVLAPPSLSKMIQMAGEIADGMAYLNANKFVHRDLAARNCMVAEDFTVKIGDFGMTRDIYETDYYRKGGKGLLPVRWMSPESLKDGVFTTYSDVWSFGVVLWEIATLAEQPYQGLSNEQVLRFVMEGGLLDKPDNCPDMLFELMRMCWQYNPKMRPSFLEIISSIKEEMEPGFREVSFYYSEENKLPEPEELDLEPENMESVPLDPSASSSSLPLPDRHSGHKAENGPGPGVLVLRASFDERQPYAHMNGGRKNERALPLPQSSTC
Sequence of IGF1R and αvβ5 integrin complex with Sdc1 (P06756 31-889 limits assumed): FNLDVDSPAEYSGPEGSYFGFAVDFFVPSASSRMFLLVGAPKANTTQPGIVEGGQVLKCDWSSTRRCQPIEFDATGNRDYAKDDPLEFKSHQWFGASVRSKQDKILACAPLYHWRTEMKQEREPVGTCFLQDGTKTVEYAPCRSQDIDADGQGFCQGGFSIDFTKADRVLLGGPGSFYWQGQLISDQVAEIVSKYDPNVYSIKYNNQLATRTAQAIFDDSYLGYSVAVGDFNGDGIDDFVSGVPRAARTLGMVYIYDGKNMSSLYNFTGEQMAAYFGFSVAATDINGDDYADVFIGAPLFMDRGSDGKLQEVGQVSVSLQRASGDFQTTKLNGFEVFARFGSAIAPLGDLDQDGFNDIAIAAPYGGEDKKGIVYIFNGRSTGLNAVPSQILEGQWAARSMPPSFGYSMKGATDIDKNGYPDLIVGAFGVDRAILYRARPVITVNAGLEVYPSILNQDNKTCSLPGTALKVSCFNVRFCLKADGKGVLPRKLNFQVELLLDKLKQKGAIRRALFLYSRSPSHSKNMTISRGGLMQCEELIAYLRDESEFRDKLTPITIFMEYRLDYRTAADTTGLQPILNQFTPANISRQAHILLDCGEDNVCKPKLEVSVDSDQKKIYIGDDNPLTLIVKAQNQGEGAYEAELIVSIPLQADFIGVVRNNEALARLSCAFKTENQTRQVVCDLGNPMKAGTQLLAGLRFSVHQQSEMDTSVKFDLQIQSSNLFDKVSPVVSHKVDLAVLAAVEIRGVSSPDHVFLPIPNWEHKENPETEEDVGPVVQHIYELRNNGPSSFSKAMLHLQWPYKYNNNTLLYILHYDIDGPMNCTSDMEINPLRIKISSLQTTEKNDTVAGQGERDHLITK
Sequence of IGF1R and αvβ5 integrin complex with Sdc1 (P06756 891-1048 limits assumed): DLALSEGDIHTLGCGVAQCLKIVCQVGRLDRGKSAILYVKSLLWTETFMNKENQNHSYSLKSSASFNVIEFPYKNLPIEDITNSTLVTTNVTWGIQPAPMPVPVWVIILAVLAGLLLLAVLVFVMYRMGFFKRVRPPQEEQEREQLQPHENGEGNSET
Sequence of IGF1R and αvβ5 integrin complex with Sdc1 (P18084 24-799): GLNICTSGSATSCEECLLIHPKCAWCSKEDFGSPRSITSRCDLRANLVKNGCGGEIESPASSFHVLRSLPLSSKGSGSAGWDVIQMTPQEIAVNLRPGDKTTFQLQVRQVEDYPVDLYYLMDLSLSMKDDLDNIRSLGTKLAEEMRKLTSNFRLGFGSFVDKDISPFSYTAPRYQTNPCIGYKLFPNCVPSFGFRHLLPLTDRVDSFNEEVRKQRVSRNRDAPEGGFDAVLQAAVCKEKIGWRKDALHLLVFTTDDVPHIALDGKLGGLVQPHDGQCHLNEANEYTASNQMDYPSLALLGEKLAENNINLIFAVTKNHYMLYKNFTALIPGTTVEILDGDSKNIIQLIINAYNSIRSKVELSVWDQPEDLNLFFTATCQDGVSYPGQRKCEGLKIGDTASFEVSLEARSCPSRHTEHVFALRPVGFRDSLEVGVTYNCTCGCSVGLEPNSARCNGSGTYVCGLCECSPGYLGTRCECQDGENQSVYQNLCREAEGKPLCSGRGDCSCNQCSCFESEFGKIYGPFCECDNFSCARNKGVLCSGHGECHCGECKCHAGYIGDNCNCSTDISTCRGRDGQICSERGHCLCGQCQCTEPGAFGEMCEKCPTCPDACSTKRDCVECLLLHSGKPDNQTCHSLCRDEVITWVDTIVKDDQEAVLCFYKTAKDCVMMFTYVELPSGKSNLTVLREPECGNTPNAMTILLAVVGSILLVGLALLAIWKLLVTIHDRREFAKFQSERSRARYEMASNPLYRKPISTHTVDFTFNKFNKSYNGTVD

“SSTNIGF1R: peptide that inhibits IGF1R capture by Sdc1; comprised of amino acids 92–119 in mouse Sdc1 (LPAGEKPEEGEPVLHVEAEPGFTARDKE)”: the “apoptosis markers (antibody array)” value in data set [1] is “increased phosphorylation of p53 (Ser15), activation of JNK and activation of caspase-3”; in the data set with HUVECs, “Activation of the JNK pathway and caspase-3, and a reduction in levels of IkBα”; in data set [4], “almost identical apoptotic response”. Besides, in data set [2], the “growth of head and neck and breast carcinoma cells” value is “reduced growth”. In addition, the “activity retained after incubation in mouse serum” value in data set [3] was “retains full activity”. The “growth of mouse myeloma cells” value in the data set with P3X63Ag8 myeloma cells is recorded as “significantly reduced”. For the same compound, in the data set with HUVEC(Sdc1−), the “growth of HUVEC isolate lacking Sdc1” value was “insensitive”. Also, the “growth of HUVEC endothelial cells” value in the data set on HUVEC endothelial cells was “inhibits the growth”. The “increase in caspase 3/7 activity relative to vehicle” value in the data set with CAG myeloma cells (30 μM SSTNIGF1R alone, 9 hr) is listed as around 5 fold. In addition, the “growth of HMEC-1 endothelial cells” value in the data set on HMEC-1 endothelial cells is “inhibits the growth”. Moreover, the “growth of non-transformed HaCaT keratinocytes” value in the data set on HaCaT keratinocytes was “unaffected”. The “co-immunoprecipitation of ASK1 with Sdc1” value with ASK1 was “prevented”. Besides, the “apoptosis by TUNEL assay” value in the data set with CAG cells (30 μM) is given as “DNA fragmentation”. Also, in the data set on CAG cells (1–30 μM), the “apoptosis: caspase activation (ApoTox-GLO)” value is “executioner caspase activation”. Moreover, in the data set on CAG cells (1–30 μM), the “cell viability (ApoTox-GLO)” value is given as “significant loss of viability”. Besides, in data set [5], the “activity retained after incubation in bovine serum” value is given as “retains full activity”. In addition, the “reduction of blood vessel density in residual tumors” value in the data set on CAG myeloma xenografts (MECA-32 staining intensity) is “over 90%”. Further, in the data set with CAG myeloma xenografts (nude mice, CAG tumors, 8 tumors per cohort), the tumors eradicated is 3 of the 8. The “growth of non-transformed MCF10A breast epithelial cells” value in [6] is “unaffected”.

On to “SSTNIGF1R-T: truncated synstatin peptide comprising amino acids 94–119 of Sdc1 (AGEKPEEGEPVLHVEAEPGFTARDKE)”, for which the “fold less effective than SSTNIGF1R at causing myeloma cell loss” value in data set [7] was 3–10 fold. Further, the “disruption of capture of IGF1R and αvβ5 integrin by Sdc1” value in data set [8] (1, 3 or 10 μM peptide, myeloma cell lysates) was “disrupts capture of IGF1R and αvβ5 integrin by Sdc1”. In data set [8] (myeloma cells, relative to SSTNIGF1R), the “fold less effective than SSTNIGF1R at disrupting IGF1R capture by Sdc1” value is recorded as 3–10 fold. For the same compound, the “growth of HUVEC endothelial cells” value with HUVEC endothelial cells is reported as “without effect”. The “growth of HMEC-1 endothelial cells” value in the data set on HMEC-1 endothelial cells is recorded as “without effect”. Besides, in the data set on CAG myeloma xenografts (MECA-32 staining intensity), the “effect on tumor angiogenesis” value was “no significant effect”.

For `Oc1c2ccccc2c2c3c(cccc13)N=N2` [SP600125], the “block of SSTNIGF1R-induced caspase 3/7 activation” value with MM.1R myeloma cells (setting [9]) and in the data set with CAG myeloma cells (setting [9]) was “Near identical results” each time.

Take `Cc1cc(NC(=O)c2cccc(NC(=O)/C=C/CN(C)C)c2)ccc1Nc1nccc(-c2cccnc2)n1` [JNK-IN-8]: the “block of SSTNIGF1R-induced caspase 3/7 activation” value in the data set with MM.1R myeloma cells (setting [10]) and in the data set on CAG myeloma cells (setting [10]) was “complete block” each time.

Source of the values: PMC5010496 (Cancer research, 2016).
